One may read the IC50 as the concentration that gives 50% inhibition.

In brackets after ≈: the same amount, converted by molar mass.

What all share (format): functional, cell-based
For test [1], the system named is P388. As to the kind of experiment: Antitumor activity against mouse P388 cells. An outline of the steps:
(§1)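 Cells from four lines (P-388, A-549, HT-29, MEL-28) were tested in parallel with reference standards. Activity was read out as IC50 in […], using a previously published antitumor assay protocol.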

Test [2] relates to A549. Put plainly: Antitumor activity against human A549 cells. An outline of the steps: as §1
Test [3] relates to HT-29. As to the kind of experiment: Antitumor activity against human HT-29 cells. The essentials:
as §1

A short description of test [4]: Antitumor activity against human SK MEL28 cells. The following applies: SK-MEL-28. An outline of the steps:
as §1

With `CC1(C)CCC[C@]2(C)[C@@H]3C(=CO[C@@H]3O)CC[C@@H]12`, the IC50 in test [1] was 0.5 µg/mL (≈ 2.12 µM); in test [2], 0.5 µg/mL (≈ 2.12 µM); in test [3], 1 µg/mL (≈ 4.23 µM); in test [4] it was 1 µg/mL (≈ 4.23 µM).

As to `COc1cccc2c1C(=O)c1c(O)c3c(c(O)c1C2=O)C[C@@](O)(C(=O)CO)C[C@@H]3O[C@H]1C[C@H](N)[C@H](O)[C@H](C)O1.Cl` [DOXORUBICIN HYDROCHLORIDE], the IC50 in test [1] is 0.1 µg/mL; in test [2] it was 0.025 µg/mL; in test [3], 0.5 µg/mL; in test [4] it was 0.5 µg/mL.

With `O=c1[nH]cc(F)c(=O)[nH]1` [FLUOROURACIL], the IC50 in test [1] worked out at 0.02 µg/mL (≈ 0.154 µM); in test [2], 0.1 µg/mL (≈ 0.769 µM); in test [3] it was 0.1 µg/mL (≈ 0.769 µM); in test [4], 0.1 µg/mL (≈ 0.769 µM).

For the molecule `CN(Cc1cnc2nc(N)nc(N)c2n1)c1ccc(C(=O)N[C@@H](CCC(=O)O)C(=O)O)cc1` [METHOTREXATE], the IC50 in test [1] came to 0.002 µg/mL (≈ 0.0044 µM); in test [2] it was 0.005 µg/mL (≈ 0.011 µM); in test [3] it was 0.01 µg/mL (≈ 0.022 µM); in test [4], 0.01 µg/mL (≈ 0.022 µM).

Consider `CC1(C)CCC[C@]2(C)[C@@H](C=O)C(C=O)=CC[C@@H]12` [POLYGODIAL], for which the IC50 in test [1] is 1.2 µg/mL (≈ 5.12 µM); in test [2], 2.5 µg/mL (≈ 10.7 µM); in test [3], 2.5 µg/mL (≈ 10.7 µM); in test [4], 2.5 µg/mL (≈ 10.7 µM).

For the origin of these results see ChEMBL document CHEMBL1144135, “Synthesis of 11,12-epoxydrim-8,12-en-11-ol, 11,12-diacetoxydrimane, and warburganal from (-)-sclareol” (J Nat Prod, 1999).
